Compound activity from PubChem.
KCC2 mod = modulates chloride dependent transport by human KCC2; Q9H2X9; KCC2 cells, thallium flux FluoZin-2 fluorescence; B-score of Tl+ flux slope (higher = more flux/activation; lower = inhibition) at 10 µM; hit rate 2.2% among 190,000;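 active = thallium flux slope and its plate-corrected score both differing from the plate sample mean at a set confidence after two filtering rounds, in either direction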;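 note: slope of fluorescence scaled to starting intensity during 10 to 20 s after thallium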
Diaphorase act = counter-screen for diaphorase-based assays: diaphorase activators and chemical reducers; Diaphorase/resazurin coupled assay, resorufin fluorescence, 16 min; active compounds read high; 1 = vehicle wells, 0 = NADH-free wells; activation factor at 20 µM; hit rate 0.005% among 190,000;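 active = diaphorase activity raised at least twofold by the compound at 20 µM; inactive = activation factor below 2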
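Material: Purified diaphorase enzyme from Clostridium kluyveri | Buffer or medium: 50 mM HEPES pH 7.4 with 4.542 mM MgCl2, 0.005% Tween 20 | Times: 16 min enzyme reaction, ambient temperature | Signal: Red resorufin fluorescence at 544/590 nm excitation/emission | Measure: Increased resorufin signal from activators or reducing compounds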
Lmaj promast = Leishmania major promastigote growth inhibition | inhibition, % at 10 µM | Leishmania major promastigotes, resazurin fluorescence viability | AID 1063 | hit rate 9% among 200,000; in the data active = inhibition above about 50%;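 note: promastigotes grown with compound for 44 hours at 28 °C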
WT yeast gro inh = growth inhibition of WT yeast, mitochondrial fusion screen; mitochondrial fusion phenotypic screen, WT strain; hit rate 2.1% among 190,000; inhibition, % at 10 µM; in the data active = inhibition above about 58%; tested in S. cerevisiae
ROMK primary = modulators of human ROMK potassium channel | P48048 | Tet-inducible ROMK, thallium flux fluorescence; actives lie on both sides | B-score at 10 µM | hit rate 2% among 130,000 | AID 1918;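 active = signal ratio slope over the read window, or its plate-corrected B-score, at least 3 SD from the plate mean, either direction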;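 note: B-score of the F/F0 ratio slope over 7 to 12 s after thallium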
Target sequence (P48048 whole entry, looked up): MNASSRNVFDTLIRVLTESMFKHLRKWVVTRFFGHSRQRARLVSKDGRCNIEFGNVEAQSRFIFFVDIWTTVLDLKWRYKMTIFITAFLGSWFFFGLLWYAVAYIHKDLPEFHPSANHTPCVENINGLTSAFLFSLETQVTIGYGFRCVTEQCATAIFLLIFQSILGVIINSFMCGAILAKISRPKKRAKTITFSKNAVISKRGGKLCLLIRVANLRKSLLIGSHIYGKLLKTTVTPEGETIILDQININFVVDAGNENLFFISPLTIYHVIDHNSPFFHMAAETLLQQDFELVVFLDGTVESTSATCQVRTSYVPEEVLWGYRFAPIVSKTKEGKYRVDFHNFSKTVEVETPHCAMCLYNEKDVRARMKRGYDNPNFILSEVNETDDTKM
Diaph inh CS = inhibits diaphorase or chemically oxidizes, flagging diaphorase assay artifacts. diaphorase resazurin-to-resorufin fluorescence, NADH, 16 min; bacterial (C. kluyveri) enzyme, not human. inhibition, % at 20 µM. hit rate 0.69% among 190,000. AID 1217;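 active = primary screen inhibition at 20 µM above a set limit, cut at about 50% in these data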;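 note: plate controls were DMSO with full reaction for no effect and wells lacking NADH for full effect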
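System: Bacterial diaphorase enzyme (C. kluyveri) | Incubation: 16-min room-temperature incubation before reading | Benchmarks: No-NADH positive control and DMSO neutral control | Measured by: Resorufin fluorescence 544/590 nm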
ROMK retest = retested hit modulating human ROMK potassium channel. shares compounds with ROMK primary. ROMK thallium flux, fluorescence ratio; active compounds read low. normalized thallium flux (F/F0 slope) at 10 µM. hit rate 54% among 3,000. AID 1917;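 active = Flux at 10 µM at least 3 SD below or above vehicle control mean in one or both replicates; inconclusive = no clear call, values can overlap the other calls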
Numbers without * were called inactive. A selection: hits, their analogues and other compounds. The true share with any hit is near 12%.

What do the screens show for `CN(C)CC(C)(C)CNC(=S)NCc1ccc2c(c1)OCO2`?
KCC2 mod: 0.91; Diaphorase act: 0.9; Lmaj promast: -2; WT yeast gro inh: 5; ROMK primary: 0.62; Diaph inh CS: 6

Results for CCn1ccnc1CN(C)C(=O)CCc1nnc(CCCc2ccccc2)o1 ?
KCC2 mod: -0.18; Diaphorase act: 0.8; Lmaj promast: -6; WT yeast gro inh: -8; ROMK primary: 0.38; Diaph inh CS: 16

What do the screens show for `CC(C(=O)c1ccc(-c2ccccc2)cc1)[n+]1cccc(NC(=O)c2ccccc2)c1` (stereo not given)?
KCC2 mod: 0.0029; ROMK primary: -4.9*; ROMK retest: 0.057*

Results for Cc1cccn2c(=O)c3cc(C(=O)NC4CCCC4)c(=N)n(C4CCCC4)c3nc12 ?
KCC2 mod: -1.7; Diaphorase act: 0.9; Lmaj promast: 42; ROMK primary: -2.6*; Diaph inh CS: 8; ROMK retest: inconclusive

How did C/C(CC(=O)NCc1ccco1)=N\NC(=O)COc1ccc(Cl)cc1Cl do in these assays?
KCC2 mod: -1.2; Diaphorase act: 0.9; Lmaj promast: -6; WT yeast gro inh: -8; ROMK primary: 3.6*; Diaph inh CS: 9; ROMK retest: 0.092

What do the screens show for `CCCc1cc(C(=O)Nc2ccccc2SC)no1`?
KCC2 mod: 0.00079; Diaphorase act: 0.9; Lmaj promast: -1; WT yeast gro inh: 22; Diaph inh CS: 12; ROMK retest: inconclusive

What do the screens show for `COc1ccc(-c2c(NC(=O)c3ccco3)n(C)c3ccccc3c2=O)cc1`?
KCC2 mod: 0.65; Diaphorase act: 1; Lmaj promast: -6; WT yeast gro inh: 3; ROMK primary: 3.7*; Diaph inh CS: 2; ROMK retest: 0.079

How did CCC(=O)NC(Nc1nc(C)cs1)(C(=O)OC)C(F)(F)F (stereo not given) do in these assays?
KCC2 mod: 0.52; Diaphorase act: 0.9; Lmaj promast: -4; WT yeast gro inh: 3; ROMK primary: 0.33; Diaph inh CS: 15

What do the screens show for `COc1cc(/C=C(\C#N)c2nc3ccccc3[nH]2)cc(OC)c1O`?
Diaphorase act: 0.5; Lmaj promast: 8; WT yeast gro inh: 3; Diaph inh CS: 51*; ROMK retest: 0.038*

How did C=CCCC(=O)Nc1ccc(Br)cn1 do in these assays?
Diaphorase act: 0.9; Lmaj promast: -2; WT yeast gro inh: -5; ROMK primary: 2.5*; Diaph inh CS: 14; ROMK retest: 0.076

What do the screens show for `O=C(NCc1ccc2c(c1)OCO2)c1ccccc1`?
KCC2 mod: 0.66; Diaphorase act: 0.9; Lmaj promast: -1; WT yeast gro inh: -3; Diaph inh CS: 7

Results for Cc1nc2cc(NC(=O)Nc3ccc(Br)cc3)ccc2o1 ?
KCC2 mod: 0.31; Diaphorase act: 0.9; Lmaj promast: 13; WT yeast gro inh: 6; ROMK primary: -0.6; Diaph inh CS: 10

How did COc1ccc(Cn2cccc(NC(=O)Nc3cccc(OC)c3)c2=O)cc1 do in these assays?
KCC2 mod: -0.72

How did Cc1cccc(NC(=O)c2ccc(CN3CCN(Cc4ccccc4)CC3)cc2)c1 do in these assays?
KCC2 mod: -0.58; Diaphorase act: 1.1; Lmaj promast: 100*; WT yeast gro inh: 8; ROMK primary: -2.1*; Diaph inh CS: -9; ROMK retest: inconclusive

Results for CCS(=O)(=O)CCSC(=N)N ?
KCC2 mod: 2.3; Diaphorase act: 0.9; Lmaj promast: 5; ROMK primary: 0.97; Diaph inh CS: 8

How did O=C(Nc1cccc(-c2cn3cccnc3n2)c1)c1ccc(Br)o1 do in these assays?
KCC2 mod: -0.043; Diaphorase act: 0.8; Lmaj promast: 100*; WT yeast gro inh: 1; Diaph inh CS: 22; ROMK retest: inconclusive

Results for COc1ccccc1NC(c1cccnc1)c1ccc2cccnc2c1O (stereo not given) ?
KCC2 mod: 0.52; Diaphorase act: 0.6; Lmaj promast: 3; WT yeast gro inh: -9; Diaph inh CS: 41

What do the screens show for `CCCCOC(=O)Nc1cc(OC)c(Cl)cc1OC`?
KCC2 mod: 0.17; Diaphorase act: 1; Lmaj promast: -3; WT yeast gro inh: -2; Diaph inh CS: 1

How did CCCCN1C(=O)/C(=C/C=C2\SCCN2C)SC1=S do in these assays?
KCC2 mod: 0.33; Diaphorase act: 0.7; Lmaj promast: 4; WT yeast gro inh: 37; ROMK primary: -3.3*; Diaph inh CS: 27; ROMK retest: 0.052*

Results for COc1cc(C(=O)NCCOc2ccc(F)cc2)c(Br)c(OC)c1OC ?
KCC2 mod: -3.2; Diaphorase act: 1.1; Lmaj promast: -5; WT yeast gro inh: -1; ROMK primary: -0.97; Diaph inh CS: -7

How did CC(c1ccco1)N(C(=O)CSc1ccc(Br)cc1)c1ccccn1 (stereo not given) do in these assays?
KCC2 mod: -1.2; Diaphorase act: 0.8; Lmaj promast: 11; WT yeast gro inh: 19; ROMK primary: -4.1*; Diaph inh CS: 17; ROMK retest: 0.058*

Results for CCC/C(=N\NC(=O)c1cccc(C)c1)c1ccccc1 ?
KCC2 mod: 2; Diaphorase act: 1; Lmaj promast: -6; WT yeast gro inh: -11; ROMK primary: 0.049; Diaph inh CS: -3

What do the screens show for `CC1CN(c2ccc([N+](=O)[O-])c(NCCOc3ccccc3)c2)CCN1` (stereo not given)?
KCC2 mod: 0.26; Diaphorase act: 0.9; Lmaj promast: 100*; WT yeast gro inh: 7; ROMK primary: -2.5*; Diaph inh CS: 15; ROMK retest: 0.062*

What do the screens show for `Cc1cccc(N2CCN(S(=O)(=O)c3ccc4c(c3)CCN4C(=O)CCC(=O)O)CC2C)c1` (stereo not given)?
Diaphorase act: 0.9; Lmaj promast: -6; WT yeast gro inh: 0; Diaph inh CS: 6

What do the screens show for `Cc1cc(C)c(OCC(=O)N/N=C/c2ccc3c(c2)OCO3)c(C)c1`?
KCC2 mod: 0.46; Diaphorase act: 0.9; Lmaj promast: 39; WT yeast gro inh: 10; Diaph inh CS: 5

What do the screens show for `CC(c1ccon1)N(C)C(=O)CCc1nnc(CCCCc2ccccc2)o1` (stereo not given)?
KCC2 mod: -1.9; Diaphorase act: 0.9; Lmaj promast: 0; WT yeast gro inh: 9; ROMK primary: 1.4; Diaph inh CS: 7

What do the screens show for `Cn1cc(C2N3CC4(C)CN2CC(C)(C3)C4=O)c2ccccc21` (stereo not given)?
KCC2 mod: -0.012; Diaphorase act: 0.9; Lmaj promast: 2; WT yeast gro inh: -5; ROMK primary: 0.0032; Diaph inh CS: 7
